Activity data for eight compounds are collected here from ChEMBL document CHEMBL4673184, “Synthesis and biological evaluation of S-lipidated lipopeptides of a connexin 43 channel inhibitory peptide” (RSC Med Chem, 2020).

Molecules are shown by their SMILES. The source made the active and inactive calls. The rule behind the calls is not given here. Where a SMILES comes first, the peptide text is derived from it. [ ]: non-standard residue; d: D form. The star is where a group is joined. Ethyl(2-stearoyloxy) = CCCCCCCCCCCCCCCCCC(=O)OCC*; Ethyl(2-palmitoyloxy) = CCCCCCCCCCCCCCCC(=O)OCC*; CH2CH2OBz(4-tBu) = CC(C)(C)c1ccc(C(=O)OCC*)cc1; Ethyl(2-decanoyloxy) = CCCCCCCCCC(=O)OCC*; Ethyl(2-butanoyloxy) = CCCC(=O)OCC*; Ethyl(2-OPiv) = CC(C)(C)C(=O)OCC*; Mpa = O=C(O)CCS

Sequence of Gap junction alpha-1 protein (Homo sapiens) (P17302 whole entry): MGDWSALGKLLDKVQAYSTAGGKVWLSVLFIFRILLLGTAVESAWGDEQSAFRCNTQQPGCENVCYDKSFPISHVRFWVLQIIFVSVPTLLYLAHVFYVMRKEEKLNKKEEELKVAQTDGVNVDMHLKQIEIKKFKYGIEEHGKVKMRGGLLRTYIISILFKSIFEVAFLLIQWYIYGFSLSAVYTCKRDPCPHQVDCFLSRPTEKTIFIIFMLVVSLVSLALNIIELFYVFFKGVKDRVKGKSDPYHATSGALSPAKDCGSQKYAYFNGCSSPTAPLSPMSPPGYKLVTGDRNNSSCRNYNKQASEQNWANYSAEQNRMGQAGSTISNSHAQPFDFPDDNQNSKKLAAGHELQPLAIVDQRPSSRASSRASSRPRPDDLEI

The target in this assay is Gap junction alpha-1 protein (Homo sapiens) (UniProt P17302). In words: Inhibition of Cx43 in hypoxic-acidic ion-shifted ringers solution-induced human cerebral microvascular endothelial cell model of ischaemic injury assessed as ATP release at 10 uM measured after 2 hrs by luciferin-luciferase based luminescence assay relative to control. The arrangement: scale not given: the % may be the effect or the level left. In a few lines:
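hCMVEC (passages 8-17) seeded at 2 x 10^6/well on collagen-I (1 µg/cm²) and grown 48 h to a confluent monolayer. Washed in NR, then exposed 2 h in HAIR (pH 6.6, N₂-bubbled, low Ca²⁺, K-gluconate/NMDG) containing peptide at 10 µM. Supernatant diluted 1:10 in firefly luciferase mix and read at 560 nm against an ATP standard (0-50 nM). Expressed as % of HAIR-only, mean of n=3.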
Take `CCCCCCCCCC(=O)OCCSC[C@H](NC(=O)[C@@H]1CCCN1C(=O)[C@H](CCCNC(=N)N)NC(=O)[C@H](CO)NC(=O)[C@H](CC(C)C)NC(=O)[C@H](Cc1ccccc1)NC(=O)[C@H](CS)NC(=O)[C@H](CC(=O)O)NC(=O)[C@@H](N)C(C)C)C(=O)N[C@@H](CCC(=O)O)C(=O)N[C@@H](CCCCN)C(=O)N[C@H](C(=O)O)[C@@H](C)O` (H-VDCFLSRPC(Ethyl(2-decanoyloxy))EKT-OH): the result was inactive.

Consider `CCCCCCCCCCCCCCCCCC(=O)OCCSCCC(=O)N[C@H](C(=O)N[C@@H](CC(=O)O)C(=O)N[C@@H](CS)C(=O)N[C@@H](Cc1ccccc1)C(=O)N[C@@H](CC(C)C)C(=O)N[C@@H](CO)C(=O)N[C@@H](CCCNC(=N)N)C(=O)N1CCC[C@H]1C(=O)N[C@H](C(=O)N[C@@H](CCC(=O)O)C(=O)N[C@@H](CCCCN)C(=O)N[C@H](C(=O)O)[C@@H](C)O)[C@@H](C)O)C(C)C` ([Mpa](Ethyl(2-stearoyloxy))VDCFLSRPTEKT-OH), for which the result was inactive.

Regarding `CCCCCCCCCCCCCCCCCC(=O)OCCSC[C@H](NC(=O)[C@H](CS)NC(=O)[C@H](CC(=O)O)NC(=O)[C@@H](N)C(C)C)C(=O)N[C@@H](CC(C)C)C(=O)N[C@@H](CO)C(=O)N[C@@H](CCCNC(=N)N)C(=O)N1CCC[C@H]1C(=O)N[C@H](C(=O)N[C@@H](CCC(=O)O)C(=O)N[C@@H](CCCCN)C(=O)N[C@H](C(=O)O)[C@@H](C)O)[C@@H](C)O` (H-VDCC(Ethyl(2-stearoyloxy))LSRPTEKT-OH), the result was inactive.

Take `CCCC(=O)OCCSC[C@H](N)C(=O)N[C@@H](CC(=O)O)C(=O)N[C@@H](CS)C(=O)N[C@@H](Cc1ccccc1)C(=O)N[C@@H](CC(C)C)C(=O)N[C@@H](CO)C(=O)N[C@@H](CCCNC(=N)N)C(=O)N1CCC[C@H]1C(=O)N[C@H](C(=O)N[C@@H](CCC(=O)O)C(=O)N[C@@H](CCCCN)C(=O)N[C@H](C(=O)O)[C@@H](C)O)[C@@H](C)O` (H-C(Ethyl(2-butanoyloxy))DCFLSRPTEKT-OH): the result was inactive.

As to `CC(C)C[C@H](NC(=O)[C@H](CSCCOC(=O)c1ccc(C(C)(C)C)cc1)NC(=O)[C@H](CS)NC(=O)[C@H](CC(=O)O)NC(=O)[C@@H](N)C(C)C)C(=O)N[C@@H](CO)C(=O)N[C@@H](CCCNC(=N)N)C(=O)N1CCC[C@H]1C(=O)N[C@H](C(=O)N[C@@H](CCC(=O)O)C(=O)N[C@@H](CCCCN)C(=O)N[C@H](C(=O)O)[C@@H](C)O)[C@@H](C)O` (H-VDCC(CH2CH2OBz(4-tBu))LSRPTEKT-OH), the outcome was inactive.

For the compound `CC(C)C[C@H](NC(=O)[C@H](Cc1ccccc1)NC(=O)[C@H](CS)NC(=O)[C@H](CC(=O)O)NC(=O)[C@@H](N)C(C)C)C(=O)N[C@@H](CO)C(=O)N[C@@H](CCCNC(=N)N)C(=O)N1CCC[C@H]1C(=O)N[C@H](C(=O)N[C@@H](CSCCOC(=O)C(C)(C)C)C(=O)N[C@@H](CCCCN)C(=O)N[C@H](C(=O)O)[C@@H](C)O)[C@@H](C)O` (H-VDCFLSRPTC(Ethyl(2-OPiv))KT-OH), the outcome was inactive.

With `CCCCCCCCCCCCCCCC(=O)OCCSC[C@H](NC(=O)[C@@H]1CCCN1C(=O)[C@H](CCCNC(=N)N)NC(=O)[C@H](CO)NC(=O)[C@H](CC(C)C)NC(=O)[C@H](Cc1ccccc1)NC(=O)[C@H](CS)NC(=O)[C@H](CC(=O)O)NC(=O)[C@@H](N)C(C)C)C(=O)N[C@@H](CCC(=O)O)C(=O)N[C@@H](CCCCN)C(=O)N[C@H](C(=O)O)[C@@H](C)O` (H-VDCFLSRPC(Ethyl(2-palmitoyloxy))EKT-OH), the Activity is 102%.

For the compound `CCCCCCCCCCCCCCCC(=O)OCCSC[C@H](NC(=O)[C@@H](NC(=O)[C@@H]1CCCN1C(=O)[C@H](CCCNC(=N)N)NC(=O)[C@H](CO)NC(=O)[C@H](CC(C)C)NC(=O)[C@H](Cc1ccccc1)NC(=O)[C@H](CS)NC(=O)[C@H](CC(=O)O)NC(=O)[C@@H](N)C(C)C)[C@@H](C)O)C(=O)N[C@@H](CCCCN)C(=O)N[C@H](C(=O)O)[C@@H](C)O` (H-VDCFLSRPTC(Ethyl(2-palmitoyloxy))KT-OH), the Activity was determined as 114%.
